In ChEMBL document CHEMBL3580618, “New trisubstituted 1,2,4-triazoles as ghrelin receptor antagonists” (Bioorg Med Chem Lett, 2015) one finds IC50 and Retention_time data, which are given here for 20 compounds.

Each structure is given as a SMILES string.

In series [1] the target is T1, Growth hormone secretagogue receptor type 1 (Homo sapiens, UniProt Q92847). Nature of the series: Displacement of 125I-[His9]-ghrelin from human GHSR1a expressed in LLC-PK1 cells by competitive binding assay. Type of series: cell-based. For orientation: Displacement assays read how much labelled ligand stays bound in the presence of the test substance.
T1 sequence (Q92847 whole entry): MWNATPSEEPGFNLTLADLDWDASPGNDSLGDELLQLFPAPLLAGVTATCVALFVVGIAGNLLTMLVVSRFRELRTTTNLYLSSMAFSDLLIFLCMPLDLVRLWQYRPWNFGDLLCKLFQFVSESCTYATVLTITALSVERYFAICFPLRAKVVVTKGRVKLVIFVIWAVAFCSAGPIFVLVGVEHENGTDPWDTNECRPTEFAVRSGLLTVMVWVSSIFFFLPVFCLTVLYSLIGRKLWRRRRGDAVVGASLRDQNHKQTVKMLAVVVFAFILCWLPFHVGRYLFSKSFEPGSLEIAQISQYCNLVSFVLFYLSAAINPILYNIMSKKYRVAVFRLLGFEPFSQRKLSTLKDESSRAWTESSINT
Series [2] in a line: Retention time of the compound by LC-MS analysis. Type of series: physicochemical.
Series [3] is described as follows: Retention time of the compound by HPLC analysis. Type of series: physicochemical.
Series [4] addresses T1, Growth hormone secretagogue receptor type 1. The series is described as follows: Antagonist activity at human GSHR1a expressed in mouse LTK cells assessed as inhibition of ghrelin-induced reporter gene expression after 6 hrs by CRE/luciferase reporter gene assay. Type of series: functional, cell-based. Put shortly: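 Mouse LTK cells stably expressing human GHS-R1a with luciferase reporter under CRE elements and CMV minimal promoter. Cells incubated 6 h with 1 µM rolipram, test compound at various concentrations and saturating ghrelin. Cells then lysed and bioluminescence read. % inhibition: ghrelin-treated cells = 0%, untreated cells = 100%. Quadruplicate points. IC50 from one experiment for weaker compounds, mean of at least two experiments for nanomolar ones.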
On the technique in general: A reporter such as luciferase makes a cellular process visible.

Series [5] shares this target. Nature of the series: Antagonist activity at GHSR1a (unknown origin) assessed as inhibition of ghrelin-induced intracellular calcium mobilization. Format: functional, cell-based. In outline:
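GHS-R1a-expressing cells; [Ca2+]i mobilization read. Compounds failing to raise calcium above 10% of maximal response (100% = 10^-7 M ghrelin) at 10^-5 M were treated as antagonists. […] One experiment, mean points from quadruplicate measurements.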

Consider `COc1ccc(Cn2c(CCc3ccccc3)nnc2[C@@H](Cc2c[nH]c3ccccc23)NC(=O)c2nccc3ccccc23)cc1`, for which the concentration for half-maximal inhibition (IC50) – broadly, the midpoint of a concentration-inhibition curve – in series [1] came out at 150 nM; in series [4] it was 73 nM; in series [5], 82 nM. Moreover, the Retention_time in series [2] is 1.85 min; in series [3], 1.93 min.

Consider `COc1ccc(Cn2c(CCc3ccccc3)nnc2[C@@H](Cc2c[nH]c3ccccc23)NC(=O)c2ccccn2)cc1`, for which the figures for the IC50 in series [4] and in series [5] were 6 nM and 4.5 nM, respectively.

`COc1ccc(Cn2c(CCc3ccccc3)nnc2[C@H](N)Cc2c[nH]c3ccccc23)cc1` had an IC50 in series [1] above 1000 nM.

Take `COc1ccc(Cn2c(CCc3ccccc3)nnc2[C@@H](Cc2c[nH]c3ccccc23)NC(=O)c2ccncc2)cc1`: the results for the IC50 in series [1] and in series [4] were 220 nM and 828 nM, respectively.

With `COc1ccc(Cn2c(CCc3ccccc3)nnc2[C@@H](Cc2c[nH]c3ccccc23)NC(=O)c2cccnc2)cc1`, the IC50 in series [1] was found to be 122 nM; in series [4], 411 nM; in series [5] it was 337 nM. For the same compound, the Retention_time in series [2] is recorded as 1.57 min; in series [3], 1.61 min.

As to `COc1ccc(Cn2c(CCc3ccccc3)nnc2[C@@H](Cc2c[nH]c3ccccc23)NC(=O)c2cncc(Br)c2)cc1`, the concentration for half-maximal inhibition (IC50) is 84 nM in series [1], 222 nM in series [4] and 88 nM in series [5]. In addition, the Retention_time in series [2] and in series [3] was 1.85 min each time.

On to `COc1ccc(Cn2c(CCc3ccccc3)nnc2[C@@H](Cc2c[nH]c3ccccc23)NC(=O)c2cccnc2Br)cc1`, for which the IC50 in series [1] stood at 250 nM; in series [4] it was 193 nM; in series [5], 510 nM. For the same compound, the Retention_time in series [2] was 1.66 min; in series [3] it was 1.76 min.

For `COc1ccc(Cn2c(CCc3ccccc3)nnc2[C@@H](Cc2c[nH]c3ccccc23)NC(=O)c2ccc(Cl)nc2)cc1`, the 50% inhibitory concentration (IC50) in series [1] came to 130 nM; in series [4] it was 771 nM; in series [5], 1010 nM. For the same compound, the figures for the Retention_time in series [2] and in series [3] were 1.52 min and 1.8 min, respectively.

As for `COc1ccc(Cn2c(CCc3ccccc3)nnc2[C@@H](Cc2c[nH]c3ccccc23)NC(=O)c2cccnc2N)cc1`, the IC50 in series [1] came out at 380 nM; in series [4], 427 nM; in series [5], 671 nM. Also, the Retention_time in series [2] is 1.35 min; in series [3], 1.58 min.

Take `COc1ccc(Cn2c(CCc3ccccc3)nnc2[C@@H](Cc2c[nH]c3ccccc23)NC(=O)c2ncccc2F)cc1`: the half-inhibitory concentration (IC50) in series [1] is 3 nM; in series [4], 8.8 nM; in series [5], 7 nM. Moreover, the results for the Retention_time in series [2] and in series [3] were 1.67 min and 1.73 min, respectively.

Take `COc1ccc(Cn2c(CCc3ccccc3)nnc2[C@@H](Cc2c[nH]c3ccccc23)NC(=O)c2cccc(F)n2)cc1`: the results for the 50% inhibitory concentration (IC50) in series [1], in series [4] and in series [5] were 2 nM, 2.1 nM and 2.1 nM, respectively. The Retention_time in series [2] is given as 1.67 min; in series [3] it was 1.84 min.

On to `COc1ccc(Cn2c(CCc3ccccc3)nnc2[C@@H](Cc2c[nH]c3ccccc23)NC(=O)c2ncc(F)cc2F)cc1`, for which the figures for the half-maximal inhibitory concentration (IC50) in series [1], in series [4] and in series [5] were 4 nM, 2.8 nM and 4.6 nM, respectively. For the same compound, the results for the Retention_time in series [2] and in series [3] were 1.65 min and 1.82 min, respectively.

`COc1ccc(Cn2c(CCc3ccccc3)nnc2[C@@H](Cc2c[nH]c3ccccc23)NC(=O)c2cccc(C)n2)cc1`: the 50% inhibitory concentration (IC50) stood at 3.4 nM in series [1], 7.5 nM in series [4] and 5.4 nM in series [5]. Further, the Retention_time turned out to be 1.74 min in series [2] and 1.82 min in series [3].

`COc1ccc(Cn2c(CCc3ccccc3)nnc2[C@@H](Cc2c[nH]c3ccccc23)NC(=O)c2cccc(OC)n2)cc1`: the 50% inhibitory concentration (IC50) in series [1] was 2 nM; in series [4], 9 nM; in series [5], 7.8 nM. Besides, the Retention_time in series [2] came out at 1.76 min; in series [3], 1.86 min.

Regarding `COc1ccc(Cn2c(CCc3ccccc3)nnc2[C@@H](Cc2c[nH]c3ccccc23)NC(=O)c2cccc(N)n2)cc1`, the values for the IC50 in series [1], in series [4] and in series [5] were 6 nM, 21 nM and 25 nM, respectively. For the same compound, the results for the Retention_time in series [2] and in series [3] were 1.5 min and 1.55 min, respectively.

In the case of `COc1ccc(Cn2c(CCc3ccccc3)nnc2[C@@H](Cc2c[nH]c3ccccc23)NC(=O)c2ncccc2O)cc1`, the figures for the 50% inhibitory concentration (IC50) in series [1], in series [4] and in series [5] were 240 nM, 108 nM and 165 nM, respectively. In addition, the Retention_time came out at 1.82 min in series [2] and 1.86 min in series [3].

For the compound `COc1ccc(Cn2c(CCc3ccccc3)nnc2[C@@H](Cc2c[nH]c3ccccc23)NC(=O)c2cccc[n+]2[O-])cc1`, the 50% inhibitory concentration (IC50) came to 42 nM in series [1], 79 nM in series [4] and 112 nM in series [5]. In addition, the Retention_time in series [2] came out at 1.59 min; in series [3], 1.73 min.

As for `COc1ccc(Cn2c(CCc3ccccc3)nnc2[C@@H](Cc2c[nH]c3ccccc23)NC(=O)c2ccc(N3CCCC3)cn2)cc1`, the concentration for half-maximal inhibition (IC50) in series [1] stood at 65 nM; in series [4], 1210 nM; in series [5], 2110 nM. Also, the Retention_time in series [2] stood at 1.8 min; in series [3], 1.76 min.

Take `COc1ccc(Cn2c(CCc3ccccc3)nnc2[C@@H](Cc2c[nH]c3ccccc23)NC(=O)c2ncccc2C(=O)c2ccccc2)cc1`: the 50% inhibitory concentration (IC50) in series [1] is 240 nM; in series [4], 313 nM; in series [5] it was 230 nM. In addition, the Retention_time in series [2] is listed as 1.83 min; in series [3] it was 1.88 min.

In the case of `COc1ccc(Cn2c(CCc3ccccc3)nnc2[C@@H](Cc2c[nH]c3ccccc23)NC(=O)c2cc3ccccc3cn2)cc1`, the IC50 in series [1] is 100 nM; in series [4] it was 126 nM; in series [5], 404 nM. The Retention_time is 1.87 min in series [2] and 1.9 min in series [3].
